We go through 20 molecules from ChEMBL document CHEMBL5053518, “1,5,6,7-Tetrahydro-4H-indazol-4-ones as human neutrophil elastase (HNE) inhibitors” (Bioorg Med Chem Lett, 2021).

Each structure is given as a SMILES string. Calls of active or inactive are those of the source. The calls are words filed in the database; no cut-off is given here.

Test system in one series: not listed separately
As to the kind of experiment: Stability in aqueous buffer assessed as half life. The format is physicochemical. To be noted: aqueous buffer.
Broadly, the half-life is the time in which the quantity being followed falls by half. As to `O=C1c2cnn(C(=O)C3CC3)c2CCC1Br` (stereo not given), the half-life turned out to be 38.7 min.

For the molecule `O=C(C1CC1)n1cc2c(n1)CCC(Br)(Br)C2=O`, the half-life worked out at 235 min.

Still in this series, the particulars now being: buffer.
In the case of `Cc1cccc(C(=O)n2ncc3c2CCCC3=O)c1`, the t1/2 stood at 98.1 min.

Regarding `O=C(C1CC1)n1ncc2c1CCC(Br)(Br)C2=O`, the t1/2 is reported as 57.1 min.

For the molecule `O=C1c2cn(C(=O)C3CC3)nc2CCC1Br` (stereo not given), the t1/2 is recorded as 114.74 min.

A further series deals with T1, Neutrophil elastase (Homo sapiens) (UniProt P08246).
T1 sequence (whole entry): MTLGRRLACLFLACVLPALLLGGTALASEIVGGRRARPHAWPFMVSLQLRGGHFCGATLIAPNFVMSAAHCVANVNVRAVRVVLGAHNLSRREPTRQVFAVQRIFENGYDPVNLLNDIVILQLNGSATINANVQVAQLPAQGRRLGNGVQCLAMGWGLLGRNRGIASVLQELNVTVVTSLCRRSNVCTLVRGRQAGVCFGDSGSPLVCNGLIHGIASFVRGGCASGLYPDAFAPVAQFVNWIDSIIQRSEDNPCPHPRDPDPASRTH
The series is described as follows: Inhibition of human neutrophil elastase at 50 uM.
Conditions: not given
In short, it runs like this: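 Human neutrophil elastase inhibition was tested up to a highest concentration of 50 μM. Active compounds were given as Ki values, reported as mean ± SD of three independent experiments.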
As to `Cc1cccc(C(=O)NC2CCCc3c2cnn3-c2ccccc2)c1` (stereo not given), the inhibition entry was “inactive”.

Consider `O=C1CCCc2c1cnn2-c1cccc(C(F)(F)F)c1`, for which the inhibition result was “inactive”.

As to `O=C1c2cn(CC(=O)N3CCN(c4ccccc4)CC3)nc2CCC1Br` (stereo not given), the inhibition entry was “inactive”.

With `O=C1CCCc2c1cnn2Cc1cccc(C(F)(F)F)c1`, the inhibition result was “inactive”.

For `O=C1CCCc2nn(Cc3cccc(C(F)(F)F)c3)cc21`, the inhibition result is “inactive”.

As for `O=C1c2cnn(CC(=O)N3CCN(c4ccccc4)CC3)c2CCC1Br` (stereo not given), the inhibition entry is “inactive”.

In the case of `O=C1CCCc2nn(-c3cccc(C(F)(F)F)c3)cc21`, the inhibition result is “inactive”.

With `CC(C)(C)OC(=O)N1CCN(C(=O)Cn2cc3c(n2)CCCC3=O)CC1`, the inhibition result was “inactive”.

With `O=C1CCCc2c1cnn2Cc1ccccc1`, the inhibition result was “inactive”.

Take `CC(C)(C)OC(=O)n1cc2c(n1)CCC(Br)C2=O` (stereo not given): the inhibition entry was “inactive”.

Take `O=C(NC1CCCc2c1cnn2-c1ccccc1)C1CC1` (stereo not given): the inhibition entry was “inactive”.

For `O=C1CCCc2nn(CC(=O)N3CCNCC3)cc21`, the inhibition entry was “inactive”.

With `O=C(C1CC1)N(C(=O)C1CC1)C1CCCc2c1cnn2-c1ccccc1` (stereo not given), the inhibition entry is “inactive”.

As for `CC(C)(C)OC(=O)N1CCN(C(=O)Cn2ncc3c2CCCC3=O)CC1`, the inhibition entry was “inactive”.

`O=C1CCCc2nn(Cc3ccccc3)cc21`: the inhibition result was “inactive”.
